# Experimental data from ChEMBL document CHEMBL3351380, “Antioxidant and antimicrobial studies on fused-ring pyrazolones and isoxazolones” (Bioorg Med Chem, 2014).
# The source made the active and inactive calls. The rule behind the calls is not given here.
# Test system: Candida albicans
# Assay: Antifungal activity against Candida albicans assessed as zone of inhibition at 100 ug/ml by agar well diffusion method
# Assay type: functional
# Settings: not given
# Procedure, shortened: (§1)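 For the agar well diffusion screen, samples at 100 µg/mL were made from a stock of 10 mg in 1 mL EtOH diluted 1:1 (v/v) with Mueller-Hinton medium. The zone of inhibition was scored as 5–10 mm poor, 10–15 moderate, 15–20 good and 20–25 very good. Gentamycin and nystatin were the reference drugs. Strains were confirmed at the University of Botswana microbiology laboratory.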
row,SMILES,Activity
1,CCOC(=O)C1C(=O)C=C(c2ccccc2)CC1c1cccc([N+](=O)[O-])c1 (stereo not drawn),inactive
2,O=C1NN=C2C=C(c3ccccc3)CC(c3cccc([N+](=O)[O-])c3)C12 (stereo not drawn),inactive

# Same assay, conditions: read-out: IZ
row,SMILES,zone of inhibition at 100 µg/mL [mm]
1,O=C1ON=C2C=C(c3cccs3)CC(c3cccc([N+](=O)[O-])c3)C12 (stereo not drawn),15
2,CCOC(=O)C1C(=O)C=C(c2cccs2)CC1c1cccc([N+](=O)[O-])c1 (stereo not drawn),8
3,O=C1ON=C2C=C(c3ccc(Br)cc3)CC(c3cccc([N+](=O)[O-])c3)C12 (stereo not drawn),9
4,CCOC(=O)C1C(=O)C=C(c2ccc(O)cc2)CC1c1cccc([N+](=O)[O-])c1 (stereo not drawn),13

# Test system: Staphylococcus aureus
# Assay: Antimicrobial activity against Staphylococcus aureus ATCC 25923 by agar well diffusion method
# Assay type: functional
# Settings: not given
row,SMILES,MIC
1,CCOC(=O)C1C(=O)C=C(c2ccccc2)CC1c1cccc([N+](=O)[O-])c1 (stereo not drawn),inactive
2,O=C1ON=C2C=C(c3cccs3)CC(c3cccc([N+](=O)[O-])c3)C12 (stereo not drawn),2.5 µg/mL
3,CCOC(=O)C1C(=O)C=C(c2cccs2)CC1c1cccc([N+](=O)[O-])c1 (stereo not drawn),inactive
4,O=C1NN=C2C=C(c3ccccc3)CC(c3cccc([N+](=O)[O-])c3)C12 (stereo not drawn),2.5 µg/mL
5,O=C1ON=C2C=C(c3ccc(Br)cc3)CC(c3cccc([N+](=O)[O-])c3)C12 (stereo not drawn),inactive
6,CCOC(=O)C1C(=O)C=C(c2ccc(O)cc2)CC1c1cccc([N+](=O)[O-])c1 (stereo not drawn),inactive

# Test system: Escherichia coli
# Assay: Antimicrobial activity against Escherichia coli ATCC 8739 by agar well diffusion method
# Assay type: functional
# Settings: not given
row,SMILES,MIC
1,CCOC(=O)C1C(=O)C=C(c2ccccc2)CC1c1cccc([N+](=O)[O-])c1 (stereo not drawn),inactive
2,O=C1ON=C2C=C(c3cccs3)CC(c3cccc([N+](=O)[O-])c3)C12 (stereo not drawn),2.5 µg/mL
3,CCOC(=O)C1C(=O)C=C(c2cccs2)CC1c1cccc([N+](=O)[O-])c1 (stereo not drawn),inactive
4,O=C1NN=C2C=C(c3ccccc3)CC(c3cccc([N+](=O)[O-])c3)C12 (stereo not drawn),inactive
5,O=C1ON=C2C=C(c3ccc(Br)cc3)CC(c3cccc([N+](=O)[O-])c3)C12 (stereo not drawn),inactive
6,CCOC(=O)C1C(=O)C=C(c2ccc(O)cc2)CC1c1cccc([N+](=O)[O-])c1 (stereo not drawn),inactive

# Test system: Pseudomonas aeruginosa
# Assay: Antimicrobial activity against Pseudomonas aeruginosa NCIMB 8295 by agar well diffusion method
# Assay type: functional
# Settings: not given
row,SMILES,MIC
1,CCOC(=O)C1C(=O)C=C(c2ccccc2)CC1c1cccc([N+](=O)[O-])c1 (stereo not drawn),inactive
2,O=C1ON=C2C=C(c3cccs3)CC(c3cccc([N+](=O)[O-])c3)C12 (stereo not drawn),2.5 µg/mL
3,CCOC(=O)C1C(=O)C=C(c2cccs2)CC1c1cccc([N+](=O)[O-])c1 (stereo not drawn),inactive
4,O=C1NN=C2C=C(c3ccccc3)CC(c3cccc([N+](=O)[O-])c3)C12 (stereo not drawn),inactive
5,O=C1ON=C2C=C(c3ccc(Br)cc3)CC(c3cccc([N+](=O)[O-])c3)C12 (stereo not drawn),inactive
6,CCOC(=O)C1C(=O)C=C(c2ccc(O)cc2)CC1c1cccc([N+](=O)[O-])c1 (stereo not drawn),inactive

# Test system: Bacillus subtilis
# Assay: Antimicrobial activity against Bacillus subtilis NCIB 3610 by agar well diffusion method
# Assay type: functional
# Settings: subsp. subtilis str. NCIB 3610
row,SMILES,MIC
1,CCOC(=O)C1C(=O)C=C(c2ccccc2)CC1c1cccc([N+](=O)[O-])c1 (stereo not drawn),inactive
2,O=C1ON=C2C=C(c3cccs3)CC(c3cccc([N+](=O)[O-])c3)C12 (stereo not drawn),1.25 µg/mL
3,CCOC(=O)C1C(=O)C=C(c2cccs2)CC1c1cccc([N+](=O)[O-])c1 (stereo not drawn),2.5 µg/mL
4,O=C1NN=C2C=C(c3ccccc3)CC(c3cccc([N+](=O)[O-])c3)C12 (stereo not drawn),2.5 µg/mL
5,O=C1ON=C2C=C(c3ccc(Br)cc3)CC(c3cccc([N+](=O)[O-])c3)C12 (stereo not drawn),inactive
6,CCOC(=O)C1C(=O)C=C(c2ccc(O)cc2)CC1c1cccc([N+](=O)[O-])c1 (stereo not drawn),2.5 µg/mL

# Test system: Candida albicans
# Assay: Antifungal activity against Candida albicans by agar well diffusion method
# Assay type: functional
# Settings: not given
row,SMILES,MIC
1,CCOC(=O)C1C(=O)C=C(c2ccccc2)CC1c1cccc([N+](=O)[O-])c1 (stereo not drawn),inactive
2,O=C1ON=C2C=C(c3cccs3)CC(c3cccc([N+](=O)[O-])c3)C12 (stereo not drawn),1.25 µg/mL
3,CCOC(=O)C1C(=O)C=C(c2cccs2)CC1c1cccc([N+](=O)[O-])c1 (stereo not drawn),2.5 µg/mL
4,O=C1NN=C2C=C(c3ccccc3)CC(c3cccc([N+](=O)[O-])c3)C12 (stereo not drawn),inactive
5,O=C1ON=C2C=C(c3ccc(Br)cc3)CC(c3cccc([N+](=O)[O-])c3)C12 (stereo not drawn),2.5 µg/mL
6,CCOC(=O)C1C(=O)C=C(c2ccc(O)cc2)CC1c1cccc([N+](=O)[O-])c1 (stereo not drawn),2.5 µg/mL

# Test system: not listed separately
# Assay: Antioxidant activity assessed as DPPH radical scavenging activity after 30 mins by spectrophotometry
# Assay type: physicochemical
# Settings: not given
# Procedure, shortened: (§2)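 DPPH (0.51 mM in methanol) was mixed 1:1 by volume with the compound at several concentrations (100, 50, 25 … µg/mL range). Absorbance was read against a control, and % inhibition = (A0−As)/A0 ×100. Readings were taken at 30 min and 3 h, with ascorbic acid as the reference. Triplicate measurements.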
row,SMILES,IC50 [µg/mL]
1,CCOC(=O)C1C(=O)C=C(c2ccccc2)CC1c1cccc([N+](=O)[O-])c1 (stereo not drawn),165.21
2,O=C1ON=C2C=C(c3cccs3)CC(c3cccc([N+](=O)[O-])c3)C12 (stereo not drawn),309.29
3,CCOC(=O)C1C(=O)C=C(c2cccs2)CC1c1cccc([N+](=O)[O-])c1 (stereo not drawn),208.95
4,O=C1NN=C2C=C(c3ccccc3)CC(c3cccc([N+](=O)[O-])c3)C12 (stereo not drawn),98.53
5,O=C1ON=C2C=C(c3ccc(Br)cc3)CC(c3cccc([N+](=O)[O-])c3)C12 (stereo not drawn),305.01
6,CCOC(=O)C1C(=O)C=C(c2ccc(O)cc2)CC1c1cccc([N+](=O)[O-])c1 (stereo not drawn),175

# Test system: not listed separately
# Assay: Antioxidant activity assessed as DPPH radical scavenging activity after 3 hrs by spectrophotometry
# Assay type: physicochemical
# Settings: not given
# Procedure, shortened: as §2
row,SMILES,IC50 [µg/mL]
1,CCOC(=O)C1C(=O)C=C(c2ccccc2)CC1c1cccc([N+](=O)[O-])c1 (stereo not drawn),143.6
2,O=C1ON=C2C=C(c3cccs3)CC(c3cccc([N+](=O)[O-])c3)C12 (stereo not drawn),197.78
3,CCOC(=O)C1C(=O)C=C(c2cccs2)CC1c1cccc([N+](=O)[O-])c1 (stereo not drawn),133.66
4,O=C1NN=C2C=C(c3ccccc3)CC(c3cccc([N+](=O)[O-])c3)C12 (stereo not drawn),59.5
5,O=C1ON=C2C=C(c3ccc(Br)cc3)CC(c3cccc([N+](=O)[O-])c3)C12 (stereo not drawn),218.75
6,CCOC(=O)C1C(=O)C=C(c2ccc(O)cc2)CC1c1cccc([N+](=O)[O-])c1 (stereo not drawn),86.67

# Test system: not listed separately
# Assay: Metal chelating activity of the compound assessed as formation of iron complex after 20 mins by spectrophotometry
# Assay type: physicochemical
# Settings: not given
# Procedure, shortened: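 Fe2+ chelation was measured by disruption of the o-phenanthroline–Fe2+ complex. O-phenanthroline (0.05% in methanol) and FeCl2 (0.1%) were mixed with the sample at various concentrations and held at room temperature for 20 min, then read at 510 nm. EDTA was the standard chelator. % chelation = (Acontrol−Asample)/Acontrol ×100, and IC50 came from plots of % chelation versus concentration. Triplicates.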
row,SMILES,IC50 [µg/mL]
1,CCOC(=O)C1C(=O)C=C(c2ccccc2)CC1c1cccc([N+](=O)[O-])c1 (stereo not drawn),1028.57
2,O=C1ON=C2C=C(c3cccs3)CC(c3cccc([N+](=O)[O-])c3)C12 (stereo not drawn),675.67
3,CCOC(=O)C1C(=O)C=C(c2cccs2)CC1c1cccc([N+](=O)[O-])c1 (stereo not drawn),1030.56
4,O=C1NN=C2C=C(c3ccccc3)CC(c3cccc([N+](=O)[O-])c3)C12 (stereo not drawn),93.04
5,O=C1ON=C2C=C(c3ccc(Br)cc3)CC(c3cccc([N+](=O)[O-])c3)C12 (stereo not drawn),816.48
6,CCOC(=O)C1C(=O)C=C(c2ccc(O)cc2)CC1c1cccc([N+](=O)[O-])c1 (stereo not drawn),1014

# Test system: Staphylococcus aureus
# Assay: Antimicrobial activity against Staphylococcus aureus ATCC 25923 assessed as zone of inhibition at 100 ug/ml by agar well diffusion method
# Assay type: functional
# Settings: not given
# Procedure, shortened: as §1
row,SMILES,Activity
1,CCOC(=O)C1C(=O)C=C(c2ccccc2)CC1c1cccc([N+](=O)[O-])c1 (stereo not drawn),inactive
2,CCOC(=O)C1C(=O)C=C(c2cccs2)CC1c1cccc([N+](=O)[O-])c1 (stereo not drawn),inactive
3,O=C1ON=C2C=C(c3ccc(Br)cc3)CC(c3cccc([N+](=O)[O-])c3)C12 (stereo not drawn),inactive
4,CCOC(=O)C1C(=O)C=C(c2ccc(O)cc2)CC1c1cccc([N+](=O)[O-])c1 (stereo not drawn),inactive

# Same assay, conditions: read-out: IZ
row,SMILES,zone of inhibition at 100 µg/mL [mm]
1,O=C1ON=C2C=C(c3cccs3)CC(c3cccc([N+](=O)[O-])c3)C12 (stereo not drawn),12
2,O=C1NN=C2C=C(c3ccccc3)CC(c3cccc([N+](=O)[O-])c3)C12 (stereo not drawn),12

# Test system: Escherichia coli
# Assay: Antimicrobial activity against Escherichia coli ATCC 8739 assessed as zone of inhibition at 100 ug/ml by agar well diffusion method
# Assay type: functional
# Settings: not given
# Procedure, shortened: as §1
row,SMILES,Activity
1,CCOC(=O)C1C(=O)C=C(c2ccccc2)CC1c1cccc([N+](=O)[O-])c1 (stereo not drawn),inactive
2,CCOC(=O)C1C(=O)C=C(c2cccs2)CC1c1cccc([N+](=O)[O-])c1 (stereo not drawn),inactive
3,O=C1NN=C2C=C(c3ccccc3)CC(c3cccc([N+](=O)[O-])c3)C12 (stereo not drawn),inactive
4,O=C1ON=C2C=C(c3ccc(Br)cc3)CC(c3cccc([N+](=O)[O-])c3)C12 (stereo not drawn),inactive
5,CCOC(=O)C1C(=O)C=C(c2ccc(O)cc2)CC1c1cccc([N+](=O)[O-])c1 (stereo not drawn),inactive

# Same assay, conditions: read-out: IZ
row,SMILES,zone of inhibition at 100 µg/mL [mm]
1,O=C1ON=C2C=C(c3cccs3)CC(c3cccc([N+](=O)[O-])c3)C12 (stereo not drawn),13

# Test system: Pseudomonas aeruginosa
# Assay: Antimicrobial activity against Pseudomonas aeruginosa NCIMB 8295 assessed as zone of inhibition at 100 ug/ml by agar well diffusion method
# Assay type: functional
# Settings: not given
# Procedure, shortened: as §1
row,SMILES,Activity
1,CCOC(=O)C1C(=O)C=C(c2ccccc2)CC1c1cccc([N+](=O)[O-])c1 (stereo not drawn),inactive
2,CCOC(=O)C1C(=O)C=C(c2cccs2)CC1c1cccc([N+](=O)[O-])c1 (stereo not drawn),inactive
3,O=C1NN=C2C=C(c3ccccc3)CC(c3cccc([N+](=O)[O-])c3)C12 (stereo not drawn),inactive
4,O=C1ON=C2C=C(c3ccc(Br)cc3)CC(c3cccc([N+](=O)[O-])c3)C12 (stereo not drawn),inactive
5,CCOC(=O)C1C(=O)C=C(c2ccc(O)cc2)CC1c1cccc([N+](=O)[O-])c1 (stereo not drawn),inactive

# Same assay, conditions: read-out: IZ
row,SMILES,zone of inhibition at 100 µg/mL [mm]
1,O=C1ON=C2C=C(c3cccs3)CC(c3cccc([N+](=O)[O-])c3)C12 (stereo not drawn),11

# Test system: Bacillus subtilis
# Assay: Antimicrobial activity against Bacillus subtilis NCIB 3610 assessed as zone of inhibition at 100 ug/ml by agar well diffusion method
# Assay type: functional
# Settings: subsp. subtilis str. NCIB 3610
# Procedure, shortened: as §1
row,SMILES,Activity
1,CCOC(=O)C1C(=O)C=C(c2ccccc2)CC1c1cccc([N+](=O)[O-])c1 (stereo not drawn),inactive
2,O=C1ON=C2C=C(c3ccc(Br)cc3)CC(c3cccc([N+](=O)[O-])c3)C12 (stereo not drawn),inactive

# Same assay, conditions: subsp. subtilis str. NCIB 3610, read-out: IZ
row,SMILES,zone of inhibition at 100 µg/mL [mm]
1,O=C1ON=C2C=C(c3cccs3)CC(c3cccc([N+](=O)[O-])c3)C12 (stereo not drawn),14
2,CCOC(=O)C1C(=O)C=C(c2cccs2)CC1c1cccc([N+](=O)[O-])c1 (stereo not drawn),12
3,O=C1NN=C2C=C(c3ccccc3)CC(c3cccc([N+](=O)[O-])c3)C12 (stereo not drawn),13
4,CCOC(=O)C1C(=O)C=C(c2ccc(O)cc2)CC1c1cccc([N+](=O)[O-])c1 (stereo not drawn),12
